We go through one substance from PMC11812941 (CPT: Pharmacometrics & Systems Pharmacology, 2024).

The conditions of data set [1]: cited from earlier work.
In data set [2] the test system is patients with GA secondary to AMD (GA lesion area). The settings on record: phase III OAKS and DERBY combined, cited from earlier work.
Data set [3] is described as follows: Prevalence of serum antidrug antibodies in FILLY, OAKS and DERBY. The class given is in vivo, human. To be noted: detectable at baseline or at any time during the study.
For data set [4], the system named is patients with GA secondary to AMD (GA lesion area). To be noted: phase II FILLY, cited from earlier work.
The subject of data set [5] is patients with GA secondary to AMD (GA lesion area, study eye). Put plainly: Dose-response model of GA lesion area, pooled FILLY, OAKS and DERBY data. The class given is in vivo, human. The settings on record: point estimate. Put shortly:
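Study eyes were randomized 2:2:1:1 to a 100 μL intravitreal injection of test compound 15 mg monthly or EOM, or sham monthly or EOM, for ≤24 months. GA lesion area was measured by fundus autofluorescence. A linear-with-time disease progression model with covariates was built from sham and untreated fellow eyes. Step-function drug effects per regimen were fitted in NONMEM.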

The conditions of data set [6]: cited from earlier work. The source holds these as a separate data set.

Like-named read-outs stand apart in the source and are kept apart here.

With pegcetacoplan, the “model-predicted steady-state serum maximal concentration, geometric mean” value in data set [1] (patients with GA, 15 mg intravitreal EOM, CV 58.1%) is 1.5 µg/mL. For the same substance, the “accumulation from first dose to steady-state, ratio of geometric mean exposure” value in data set [1] (serum or vitreous humor) is 1.10–1.50. Moreover, the “reduction in GA lesion area growth compared with sham treatment” value is 24% in data set [2] (EOM), 30% in data set [2] (monthly), 20% in data set [4] (EOM) and 29% in data set [4] (monthly). Further, the “prevalence of serum antidrug antibodies against the PEG moiety” value in data set [3] came to 67%. In addition, the “prevalence of serum antidrug antibodies against the peptide moiety” value in data set [3] was determined as 5%. Also, the “model-predicted rate of disease progression (GA lesion growth rate) relative to sham” value is 0.83 fold in data set [5] (pegcetacoplan 15 mg intravitreal EOM, 95% CI 0.78, 0.87) and 0.80 fold in data set [5] (pegcetacoplan 15 mg intravitreal monthly, 95% CI 0.75, 0.84). For the same substance, the “average exposure relative to reference body weight 70 kg” value in data set [6] (5th percentile of body weight (53 kg), higher, 90% CI 1.16-1.23) is on record as 1.20 fold; in data set [6] (95th percentile of body weight (94 kg), lower, 90% CI 0.800-0.853) it was 0.827 fold. The “effective elimination half-life, median (interquartile range)” value in data set [6] (patients with paroxysmal nocturnal hemoglobinuria) is on record as 8.6 (6.9–11.0) days. In addition, in data set [6] (population PK model, 11 clinical studies, CV 30%), the “clearance, predicted geometric mean” value is 0.36 L/day.
